# Test results: ChEMBL document CHEMBL1129275, “Synthesis and in vitro and in vivo characteristics of an iodinated analogue of the beta-adrenoceptor antagonist carazolol” (J Med Chem, 1996)
# What was measured:
# [1] = tested on: Oryctolagus cuniculus; experiment: Biodistribution pattern of [123I]- ligand was evaluated in intestine of anesthetized rabbit after Intravenous injection of 50 uCi after 1 hr; type: ADME, organism-based; conditions: in vivo
# In short: (§1)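 Male New Zealand white rabbits, 2.5–3.5 kg, anesthetized with 5 mg/kg xylazine plus 30 mg/kg ketamine im. Each received 50 uCi radioligand (specific activity > 5000 Ci/mmol) iv via ear vein. Animals were killed with 200 mg/kg pentobarbital im at the set time. Blood was drawn by intracardiac puncture and organs weighed. Gamma counting was decay-corrected, expressed as %ID x kg body weight/g tissue, mean ± SEM, n = 3/time point.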
# [2] = tested on: Oryctolagus cuniculus; experiment: Biodistribution pattern of [123I]- ligand was evaluated in intestine of anesthetized rabbit after Intravenous injection of 50 uCi after 6 hr; type: ADME, organism-based; conditions: in vivo; in short: as §1
# [3] = tested on: Oryctolagus cuniculus; experiment: Biodistribution pattern of [123I]- ligand was evaluated in kidney of anesthetized rabbit after Intravenous injection of 50 uCi after 30 min; type: ADME, organism-based; conditions: in vivo, 0.5 h; in short: as §1
# [4] = tested on: Oryctolagus cuniculus; experiment: Biodistribution pattern of [123I]- ligand was evaluated in kidney of anesthetized rabbit after Intravenous injection of 50 uCi after 5 min; type: ADME, organism-based; conditions: in vivo; in short: as §1
# [5] = tested on: Oryctolagus cuniculus; experiment: Biodistribution pattern of [123I]- ligand was evaluated in right atrial muscle of anesthetized rabbit after Intravenous injection of 50 uCi after 1 hr; type: ADME, organism-based, Muscle tissue; conditions: in vivo
# In short: (§2)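 Male New Zealand white rabbits (2.5–3.5 kg), anesthetized with xylazine 5 mg/kg plus ketamine 30 mg/kg im, given 50 µCi radioligand (specific activity >5000 Ci/mmol) iv via ear vein. Euthanized at set times by pentobarbital 200 mg/kg im, n = 3/time point. Organs removed and weighed, gamma-counted, decay/weight corrected; expressed as % ID x kg body weight/g tissue, mean ± SEM.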
# [6] = tested on: Oryctolagus cuniculus; experiment: Biodistribution pattern of [123I]- ligand was evaluated in right ventricular muscle of anesthetized rabbit after Intravenous injection of 50 uCi after 24 hr; type: ADME, organism-based, Muscle tissue; conditions: in vivo; in short: as §2
# [7] = tested on: Oryctolagus cuniculus; experiment: Biodistribution pattern of [123I]- ligand was evaluated in right ventricular muscle of anesthetized rabbit after Intravenous injection of 50 uCi after 30 min; type: ADME, organism-based, Muscle tissue; conditions: in vivo, 0.5 h; in short: as §2
# [8] = tested on: Oryctolagus cuniculus; experiment: Cerebral biodistribution pattern of [123I]- ligand was evaluated in pituitary gland of anesthetized rabbit after Intravenous injection of 50 uCi after 5 min; type: ADME, organism-based; conditions: in vivo; in short: as §2
# [9] = tested on: Oryctolagus cuniculus; experiment: Cerebral biodistribution pattern of [123I]- ligand was evaluated in pituitary gland of anesthetized rabbit after Intravenous injection of 50 uCi after 6 hr; type: ADME, organism-based; conditions: in vivo; in short: as §2
# [10] = tested on: Oryctolagus cuniculus; experiment: Cerebral biodistribution pattern of [123I]- ligand was evaluated in striatum of anesthetized rabbit after Intravenous injection of 50 uCi after 1 hr; type: ADME, organism-based; conditions: in vivo; in short: as §2
# [11] = tested on: Oryctolagus cuniculus; experiment: Cerebral biodistribution pattern of [123I]- ligand was evaluated in striatum of anesthetized rabbit after Intravenous injection of 50 uCi after 2 hr; type: ADME, organism-based; conditions: in vivo; in short: as §2
# [12] = tested on: Oryctolagus cuniculus; experiment: Cerebral biodistribution pattern of [123I]- ligand was evaluated in thalamus of anesthetized rabbit after Intravenous injection of 50 uCi after 2 hr; type: ADME, organism-based; conditions: in vivo; in short: as §2
# [13] = tested on: Oryctolagus cuniculus; experiment: Biodistribution pattern of [123I]- ligand was evaluated in lung of anesthetized rabbit after Intravenous injection of 50 uCi after 4 hr; type: ADME, organism-based; conditions: in vivo; in short: as §1
# [14] = tested on: Oryctolagus cuniculus; experiment: Biodistribution pattern of [123I]- ligand was evaluated in muscle of anesthetized rabbit after Intravenous injection of 50 uCi after 2 hr; type: ADME, organism-based, Muscle tissue; conditions: in vivo; in short: as §1
# [15] = tested on: Oryctolagus cuniculus; experiment: Biodistribution pattern of [123I]- ligand was evaluated in left ventricular muscle of anesthetized rabbit after Intravenous injection of 50 uCi after 1 hr; type: ADME, organism-based, Muscle tissue; conditions: in vivo; in short: as §1
# [16] = tested on: Oryctolagus cuniculus; experiment: Cerebral biodistribution pattern of [123I]- ligand was evaluated in frontal cortex of anesthetized rabbit after Intravenous injection of 50 uCi after 5 min; type: ADME, organism-based; conditions: in vivo; in short: as §2
# [17] = tested on: Oryctolagus cuniculus; experiment: Cerebral biodistribution pattern of [123I]- ligand was evaluated in hypothalamus of anesthetized rabbit after Intravenous injection of 50 uCi after 1 hr; type: ADME, organism-based; conditions: in vivo; in short: as §2
# [18] = tested on: Oryctolagus cuniculus; experiment: Cerebral biodistribution pattern of [123I]- ligand was evaluated in hypothalamus of anesthetized rabbit after Intravenous injection of 50 uCi after 4 hr; type: ADME, organism-based; conditions: in vivo; in short: as §2
# [19] = tested on: Oryctolagus cuniculus; experiment: Cerebral biodistribution pattern of [123I]- ligand was evaluated in pituitary gland of anesthetized rabbit after Intravenous injection of 50 uCi after 24 hr; type: ADME, organism-based; conditions: in vivo; in short: as §2
# [20] = tested on: Oryctolagus cuniculus; experiment: Biodistribution pattern of [123I]- ligand was evaluated in spleen of anesthetized rabbit after Intravenous injection of 50 uCi after 1 hr; type: ADME, organism-based; conditions: in vivo; in short: as §2
# [21] = tested on: Oryctolagus cuniculus; experiment: Biodistribution pattern of [123I]- ligand was evaluated in spleen of anesthetized rabbit after Intravenous injection of 50 uCi after 30 min; type: ADME, organism-based; conditions: in vivo, 0.5 h; in short: as §2
# [22] = tested on: Oryctolagus cuniculus; experiment: Biodistribution pattern of [123I]- ligand was evaluated in spleen of anesthetized rabbit after Intravenous injection of 50 uCi after 4 hr; type: ADME, organism-based; conditions: in vivo; in short: as §2
# [23] = tested on: Oryctolagus cuniculus; experiment: Biodistribution pattern of [123I]- ligand was evaluated in liver of anesthetized rabbit after Intravenous injection of 50 uCi after 1 hr; type: ADME, organism-based; conditions: in vivo; in short: as §1
# [24] = tested on: Oryctolagus cuniculus; experiment: Biodistribution pattern of [123I]- ligand was evaluated in liver of anesthetized rabbit after Intravenous injection of 50 uCi after 5 min; type: ADME, organism-based; conditions: in vivo; in short: as §1
# [25] = tested on: Oryctolagus cuniculus; experiment: Biodistribution pattern of [123I]- ligand was evaluated in liver of anesthetized rabbit after Intravenous injection of 50 uCi after 6 hr; type: ADME, organism-based; conditions: in vivo; in short: as §1
# [26] = tested on: Oryctolagus cuniculus; experiment: Cerebral biodistribution pattern of [123I]- ligand was evaluated in cerebellum of anesthetized rabbit after Intravenous injection of 50 uCi after 30 min; type: ADME, organism-based; conditions: in vivo, 0.5 h; in short: as §2
smiles,measurement,setting,value
CC(C)(/C=C/I)NC[C@H](O)COc1cccc2[nH]c3ccccc3c12,ID x kg of body weight/g of tissue,[1],0.1%
same,ID x kg of body weight/g of tissue,[2],0.05%
same,ID x kg of body weight/g of tissue,[3],< 0.29%
same,ID x kg of body weight/g of tissue,[4],0.92%
same,ID x kg of body weight/g of tissue,[5],< 0.13%
same,ID x kg of body weight/g of tissue,[6],0.02%
same,ID x kg of body weight/g of tissue,[7],< 0.21%
same,ID x kg of body weight/g of tissue,[8],0.5%
same,ID x kg of body weight/g of tissue,[9],0.06%
same,ID x kg of body weight/g of tissue,[10],0.07%
same,ID x kg of body weight/g of tissue,[11],0.07%
same,ID x kg of body weight/g of tissue,[12],0.05%
same,ID x kg of body weight/g of tissue,[13],0.82%
same,ID x kg of body weight/g of tissue,[14],0.05%
same,ID x kg of body weight/g of tissue,[15],0.2%
same,ID x kg of body weight/g of tissue,[16],0.27%
same,ID x kg of body weight/g of tissue,[17],0.06%
same,ID x kg of body weight/g of tissue,[18],0.03%
same,ID x kg of body weight/g of tissue,[19],0.03%
same,ID x kg of body weight/g of tissue,[20],0.28%
same,ID x kg of body weight/g of tissue,[21],0.41%
same,ID x kg of body weight/g of tissue,[22],0.1%
same,ID x kg of body weight/g of tissue,[23],0.13%
same,ID x kg of body weight/g of tissue,[24],0.14%
same,ID x kg of body weight/g of tissue,[25],0.03%
same,ID x kg of body weight/g of tissue,[26],< 0.15%
